Results gathered from unrelated publications.
Each line is one published result; the experiments were not run side by side.
Target: Mitogen-activated protein kinase kinase kinase 5 (MAP3K5, Homo sapiens, UniProt Q99683)
Residues used in one study (Q99683 1-1374): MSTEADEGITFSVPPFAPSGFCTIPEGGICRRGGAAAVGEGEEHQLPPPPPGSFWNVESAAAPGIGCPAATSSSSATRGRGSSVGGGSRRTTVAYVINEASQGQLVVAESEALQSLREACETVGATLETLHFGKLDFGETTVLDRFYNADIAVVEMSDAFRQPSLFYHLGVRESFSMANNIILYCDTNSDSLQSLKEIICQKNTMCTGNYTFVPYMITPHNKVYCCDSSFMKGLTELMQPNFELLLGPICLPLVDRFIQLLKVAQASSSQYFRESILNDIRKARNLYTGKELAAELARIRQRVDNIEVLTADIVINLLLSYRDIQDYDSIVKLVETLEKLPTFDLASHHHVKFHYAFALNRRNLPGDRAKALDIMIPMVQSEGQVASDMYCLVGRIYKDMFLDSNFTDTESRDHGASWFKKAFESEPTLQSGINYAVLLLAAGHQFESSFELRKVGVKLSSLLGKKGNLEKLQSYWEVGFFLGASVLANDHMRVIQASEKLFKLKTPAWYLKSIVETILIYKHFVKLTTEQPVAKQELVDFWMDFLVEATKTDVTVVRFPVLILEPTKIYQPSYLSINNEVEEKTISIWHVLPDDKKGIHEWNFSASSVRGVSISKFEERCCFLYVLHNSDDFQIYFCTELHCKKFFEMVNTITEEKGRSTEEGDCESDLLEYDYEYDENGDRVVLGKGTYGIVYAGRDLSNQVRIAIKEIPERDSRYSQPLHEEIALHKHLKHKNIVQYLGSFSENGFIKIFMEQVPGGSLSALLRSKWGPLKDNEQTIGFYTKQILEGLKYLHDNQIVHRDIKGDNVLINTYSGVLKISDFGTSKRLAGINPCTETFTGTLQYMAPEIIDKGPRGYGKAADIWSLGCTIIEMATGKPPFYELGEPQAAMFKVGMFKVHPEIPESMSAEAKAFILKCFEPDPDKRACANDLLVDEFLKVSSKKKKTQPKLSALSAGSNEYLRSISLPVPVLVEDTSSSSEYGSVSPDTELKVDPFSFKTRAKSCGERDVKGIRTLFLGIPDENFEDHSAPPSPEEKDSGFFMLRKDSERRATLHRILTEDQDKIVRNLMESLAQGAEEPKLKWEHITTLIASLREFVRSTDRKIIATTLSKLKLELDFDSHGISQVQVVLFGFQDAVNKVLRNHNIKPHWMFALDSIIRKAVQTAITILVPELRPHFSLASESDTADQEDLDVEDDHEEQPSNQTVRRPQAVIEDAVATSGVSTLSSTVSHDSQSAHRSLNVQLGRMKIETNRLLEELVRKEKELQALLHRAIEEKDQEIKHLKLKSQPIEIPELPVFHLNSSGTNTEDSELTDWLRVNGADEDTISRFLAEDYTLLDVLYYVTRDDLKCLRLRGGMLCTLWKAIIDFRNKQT

effect on	mode	technique	cell line	concentration	measurement	result	SMILES
enzyme activity	inhibitor	–	–	1 µM	inhibition	< 10%	CCCS(=O)(=O)Nc1ccc(F)c(C(=O)c2c[nH]c3ncc(-c4ccc(Cl)cc4)cc23)c1F
thermal stability	–	DSF	–	10 µM	ΔTm	1.6 °C	CC1(C)NC(=O)c2[nH]c3c(Cl)c(Cl)ccc3c2C1C#N (stereo not drawn)
cell-free assay	–	competition with immobilised ligand	–	1 µM	remaining binding	100%	CNC(=O)Nc1ccc2c(c1)[C@@]1(CC2)OC(=O)N(CC(=O)N(Cc2ccc(F)cc2)[C@@H](C)C(F)(F)F)C1=O
thermal stability	–	DSF	–	10 µM	ΔTm	1.5 °C	Cn1c2c(Cl)c(Cl)ccc2c2cc(N)[nH]c(=O)c21
enzyme activity	inhibitor	–	–	10 µM	remaining activity	101%	Oc1cccc(-c2nc(N3CCOCC3)c3oc4ncccc4c3n2)c1
cell-free assay	–	competition with immobilised ligand	–	1 µM	remaining binding	81%	CO[C@@H](C)c1c(Nc2ccc([C@@H](N(C)C(=O)C3CCS(=O)(=O)CC3)C(F)(F)F)cc2)cnc2cc(Cl)nn12
thermal stability	–	DSF	–	10 µM	ΔTm	0 °C	Cn1c2c(c3ccc(Cl)c(Cl)c31)C(C#N)C1(CCN(C(=O)OC(C)(C)C)CC1)NC2=O (racemic)
enzyme activity	inhibitor	–	–	1 µM	inhibition	-2%	CN1CC(Oc2cnc(C#N)cc2-c2ccn3nc(NC(=O)C4CC4)cc3c2)C1
enzyme activity	inhibitor	–	–	10 µM	remaining activity	101%	CCN(CC)c1ccc(C2=NNC(=O)CC2C)cc1[N+](=O)[O-] (stereo not drawn)
thermal stability	–	DSF	–	10 µM	ΔTm	2.1 °C	Cn1c2c(Cl)c(Cl)ccc2c2cc[nH]c(=O)c21
cell-free assay	–	competition with immobilised ligand	–	1 µM	remaining binding	100%	CC1=C(C#N)[C@@H](c2ccc3[nH]nc(C)c3c2)C(C#N)=C(c2ccc(Cl)cc2)N1
thermal stability	–	DSF	–	10 µM	ΔTm	0.6 °C	N#CC1c2c([nH]c3c(Cl)c(Cl)ccc23)C(=O)NC12CCCCC2 (racemic)
enzyme activity	inhibitor	–	–	0.1 µM	inhibition	4%	CC/C(=N\NC(=O)NCc1cccc(O)c1)c1ccc(O)c(C)c1O
enzyme activity	inhibitor	–	–	10 µM	remaining activity	90%	FC(F)c1nc2ccccc2n1-c1nc(N2CCOCC2)nc(N2CCOCC2)n1
enzyme activity	inhibitor	–	–	23.5 nM	remaining activity	100%	Cc1ccc(C(=O)Nc2ccc(CN3CCN(C)CC3)c(C(F)(F)F)c2)cc1C#Cc1cnc2cccnn12
enzyme activity	inhibitor	radiometric	–	10 µM	remaining activity	67%	COc1cc(Nc2cnc(C#N)c(O[C@H](C)CN(C)C)n2)ncc1-c1cnn(C)c1
enzyme activity	inhibitor	–	–	2 µM	inhibition	0%	CNCc1ccc(-c2cc(-c3nc(-c4ccc(S(=O)(=O)C(C)C)cc4)cnc3N)on2)cc1
target engagement in cells	inhibitor	chemoproteomics	–	20 mM	inhibition	-7.6%	COc1cccc2c(NCc3ccccc3)nc(-n3c(N)nc4ccccc43)nc12

effect on	mode	technique	cell line	concentration	measurement	result	SMILES
enzyme activity	inhibitor	–	–	10 µM	remaining activity	94%	Cc1sc(C(=O)NC2COC2)cc1-n1cc(NC(=O)Nc2c(F)cccc2Cl)cn1
cell-free assay	–	–	–	0.5 µM	remaining signal	101%	N#CCCc1ccc2c(c1)-c1[nH]c3ccc([N+](=O)[O-])cc3c1CC(=O)N2
binding	–	competition with immobilised ligand	–	1 µM	remaining binding	93%	c1ccc(N2CCN(Cc3nc4ccccc4[nH]3)CC2)nc1
target engagement in cells	inhibitor	chemoproteomics	–	20 mM	inhibition	-10.3%	c1ccc(CNc2nc(N3CCOc4ccccc43)nc3c2CCCC3)cc1
enzyme activity	inhibitor	radiometric	–	1 µM	activity vs control	88%	FC(F)(F)Oc1cccc(-c2cnc3ccc(-c4ccncc4)nn23)c1
cell-free assay	–	–	–	0.5 µM	remaining signal	96.6%	O=C1NC(=O)c2cc(Nc3ccc(F)cc3)c(Nc3ccc(F)cc3)cc21
enzyme activity	inhibitor	–	–	0.3 µM	inhibition	0%	CNC(=O)c1cc(Oc2ccc(NC(=O)Nc3ccc(Cl)c(C(F)(F)F)c3)cc2)ccn1
target engagement in cells	inhibitor	chemoproteomics	A-375	0.5 µM	inhibition	-26.3%	CCN1CCN(Cc2ccc(NC(=O)c3ccc(C)c(/C=C/c4cnc5[nH]ccc5c4OC)c3)cc2C(F)(F)F)CC1
enzyme activity	inhibitor	–	–	0.3 µM	inhibition	6%	Cc1ccc(Nc2nccc(N(C)c3ccc4c(C)n(C)nc4c3)n2)cc1S(N)(=O)=O
target engagement in cells	inhibitor	chemoproteomics	A-375	5 µM	inhibition	-27.1%	CCN1CCN(Cc2ccc(NC(=O)c3ccc(C)c(Oc4ccnc5[nH]ccc45)c3)cc2C(F)(F)F)CC1
cell-free assay	–	competition with immobilised ligand	–	1 µM	remaining binding	100%	CC(=O)N1CCC(c2ccc(C(=O)NC3=NCCN3)cc2C(F)(F)F)CC1
cell-free assay	–	TR-FRET	–	1 µM	inhibition	≤ 15%	CCOc1cc(-c2nncn2C)ccc1Nc1ncc2cc(C)nc(NCC(C)(C)C)c2n1
cell-free assay	–	competition with immobilised ligand	–	0.1 µM	remaining binding	91%	CC(C)CC(=O)N1CCc2nc(-c3ccc(Br)cc3)nc(N(C)Cc3ccccc3)c2C1
enzyme activity	inhibitor	–	–	1 µM	remaining activity	96.7%	CC(C)(O)[C@H]1CC[C@H](Nc2ccc3ncc(-c4cccc(C(F)(F)F)c4)n3n2)CC1
cell-free assay	–	competition with immobilised ligand	–	1 µM	remaining binding	100%	COc1ccc2c(c1)O[C@H](c1ccc(OC)c(OC)c1)C[C@@H]2NC(=O)C1(c2ccc3c(c2)OC(F)(F)O3)CC1
enzyme activity	inhibitor	–	–	0.3 µM	inhibition	4%	CCN(CC)CCNC(=O)c1c(C)[nH]c(/C=C2\C(=O)Nc3ccc(F)cc32)c1C
cell-free assay	–	competition with immobilised ligand	–	1 µM	remaining binding	100%	Cc1noc([C@H]2C[C@@H](c3ccc(C(F)(F)F)cc3)CN(C(=O)N3CCS(=O)(=O)C3)C2)n1
enzyme activity	inhibitor	radiometric	–	1 µM	remaining activity	98%	CC(C)(C)c1nc(-c2cccc(NS(=O)(=O)c3c(F)cccc3F)c2F)c(-c2ccnc(N)n2)s1
